In ChEMBL document CHEMBL5346886 (Eur J Med Chem, 2023):
Activity calls are given as the source filed them. The rule behind the calls is not given here.

What was measured:
[1] = test system: Murine hepatitis virus; assay: Antiviral activity against murine hepatitis virus-A59 infected in BALB/c mouse assessed as inhibition of viral titer in liver at 10 to 200 mg/kg, po administered once daily one hour post infection and measured after 3 days by qRT-PCR analysis; type: functional, organism-based; details: dose 10-200 mg/kg, time 3.0 day
Procedure, shortened: (§1)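 SPF male BALB/c mice aged 3–4 weeks were put under isoflurane and inoculated intranasally with 30 μL MHV-A59 (TCID50 = 10−7.125/100 μL) in PBS. Oral dosing once daily in 15% Cremophor EL/82.5% PBS/2.5% DMSO started at 1 hpi and ran for four days; groups had 12 mice. At 3 dpi, 4 mice per group were killed and lung and liver M-gene copies measured by qRT-PCR.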

[2] = test system: Murine hepatitis virus; assay: Antiviral activity against murine hepatitis virus-A59 infected in BALB/c mouse assessed as reduction in IFN-gamma production in liver at 10 to 100 mg/kg, po administered once daily one hour post infection and measured after 3 days by ELISA analysis; type: functional, organism-based; details: dose 10-100 mg/kg, time 3.0 day
Procedure, shortened: (§2)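 MHV-A59 was inoculated intranasally into male BALB/c mice (30 μL, TCID50 = 10−7.125/100 μL), with oral dosing once daily from 1 hpi for four days. At 3 dpi, 0.1 g lung or liver from 4 mice per group was homogenized in 0.9 mL water at 4 °C and centrifuged. Supernatant IFN-β was read by ELISA; TNF-α, IFN-γ, IL-1β, IL-6 and CXCL10 by multi-analyte kit, with OD 450 nm against standards.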

[3] = test system: Murine hepatitis virus; assay: Antiviral activity against murine hepatitis virus-A59 infected in BALB/c mouse assessed as reduction in TNF-alpha production in liver at 10 to 100 mg/kg, po administered once daily one hour post infection and measured after 3 days by ELISA analysis; type: functional, organism-based; details: dose 10-100 mg/kg, time 3.0 day; procedure, shortened: as §2
[4] = test system: Murine hepatitis virus; assay: Antiviral activity against murine hepatitis virus-A59 infected in po dosed BALB/c mouse assessed as inhibition of viral replication in lungs administered once daily one hour post infection and measured after 3 days by qRT-PCR analysis; type: functional, organism-based; details: dose 10-200 mg/kg, time 3.0 day; procedure, shortened: as §1
[5] = test system: Murine hepatitis virus; assay: Antiviral activity against murine hepatitis virus-A59 infected in BALB/c mouse assessed as reduction in CXCL10 production in lungs at 200 mg/kg, po administered once daily one hour post infection and measured after 3 days by ELISA analysis; type: functional, organism-based; details: time 3.0 day; procedure, shortened: as §2
[6] = test system: Murine hepatitis virus; assay: Antiviral activity against murine hepatitis virus-A59 infected in BALB/c mouse assessed as survival rate at 10 mg/kg, po administered once daily one hour post infection and measured after 23 days relative to control; type: functional; details: Murine coronavirus, A59, 552 h, time 23 day
Procedure, shortened: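 Male SPF BALB/c mice (3–4 weeks) were anaesthetised with isoflurane and given 30 μL MHV-A59 intranasally (TCID50 = 10−7.125/100 μL) in PBS. Oral dosing once daily in 15% Cremophor EL/82.5% PBS/2.5% DMSO began at 1 hpi and ran for four days, at 10, 50 or 200 mg/kg. There were 12 mice per group, with 4 culled at 3 dpi. Body weight, clinical signs and death were recorded daily to 23 days.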

[7] = Stability in human plasma assessed as half-life; type: ADME, cell-free
[8] = test system: Transmissible gastroenteritis virus; assay: Antiviral activity against Transmissible gastroenteritis virus infected in ST cells assessed as reduction in viral copy pre-infected with cells for 1 hrs followed by compound addition and measured after 48 hrs by RT-qPCR analysis; type: functional, organism-based; details: Alphacoronavirus 1, ST
Procedure, shortened: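 CRFK cells (CCoV, FIPV) or ST cells (TGEV) were grown in DMEM with 10% FBS at 37 °C, 5% CO2. At 80% confluence they were washed in serum-free medium and infected at MOI 0.01 for 1 h at 37 °C. Compounds were then added at 0.1–100 μmol/L, with DMSO as blank. After 48 h, cells and supernatants were analysed by qRT-PCR. Inhibition came from viral copy number, and EC50 from curve fitting.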

[9] = test system: Murine hepatitis virus; assay: Antiviral activity against murine hepatitis virus-A59 infected in BALB/c mouse assessed as reduction in IFN-gamma production in lungs at 200 mg/kg, po administered once daily one hour post infection and measured after 3 days by ELISA analysis; type: functional, organism-based; details: time 3.0 day; procedure, shortened: as §2
[10] = test system: Murine hepatitis virus; assay: Antiviral activity against murine hepatitis virus-A59 infected in BALB/c mouse model of acute liver injury assessed as reduction in plasma ALT level at 10 to 200 mg/kg, po administered once daily one hour post infection and measured after 3 days; type: functional, organism-based; details: dose 10-200 mg/kg, time 3.0 day
Procedure, shortened: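 Male BALB/c mice were infected intranasally with MHV-A59 (30 μL, TCID50 = 10−7.125/100 μL) and dosed orally once daily from 1 hpi for four days in 15% Cremophor EL/82.5% PBS/2.5% DMSO. At 3 dpi, blood from 4 euthanized mice per group was left to clot at room temperature and centrifuged. Serum ALT and AST were measured on a clinical chemistry analyzer.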

[11] = Drug distribution in BALB/c mouse liver assessed as hydrolyzed GS-441524 metabolite at 200 mg/kg, po administered as single dose and measured after 1 hrs by LC-MS/MS analysis; type: ADME, organism-based; details: in vivo
[12] = test system: Murine hepatitis virus; assay: Antiviral activity against murine hepatitis virus-A59 infected in BALB/c mouse assessed as reduction in TNF-alpha production in lungs at 200 mg/kg, po administered once daily one hour post infection and measured after 3 days by ELISA analysis; type: functional, organism-based; details: time 3.0 day; procedure, shortened: as §2
[13] = Drug distribution in BALB/c mouse lung assessed as hydrolyzed GS-441524 metabolite at 200 mg/kg, po administered as single dose and measured after 1 hrs by LC-MS/MS analysis; type: ADME, organism-based; details: in vivo
[14] = Drug metabolism in Sprague-Dawley rat assessed as hydrolysis-mediated GS-441524 metabolite formation at 25 mg/kg, po administered as single dose and measured after 24 hrs by LC-MS/MS analysis; type: ADME, organism-based; details: in vivo
Procedure, shortened: (§3)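 Male SD rats (n = 3), fasted 12 h, dosed intragastrically; jugular vein blood into EDTA-K2 tubes at 0.25, 0.5, 1, 2, 3, 4, 6, 8 and 24 h; plasma protein-precipitated with acetonitrile, filtered, analytes measured by LC/MS/MS; noncompartmental PK analysis; mean ± SD.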

[15] = test system: Murine hepatitis virus; assay: Antiviral activity against murine hepatitis virus-A59 infected in BALB/c mouse assessed as reduction in IL-6 production in liver at 10 to 100 mg/kg, po administered once daily one hour post infection and measured after 3 days by ELISA analysis; type: functional, organism-based; details: dose 10-100 mg/kg, time 3.0 day; procedure, shortened: as §2
[16] = Drug metabolism in Sprague-Dawley rat assessed as hydrolysis-mediated ibuprofen metabolite formation at 25 mg/kg, po administered as single dose and measured after 24 hrs by LC-MS/MS analysis; type: ADME, organism-based; details: in vivo; procedure, shortened: as §3
[17] = test system: Murine hepatitis virus; assay: Antiviral activity against murine hepatitis virus-A59 infected in po dosed BALB/c mouse assessed as inhibition of viral replication in liver administered once daily one hour post infection and measured after 3 days by qRT-PCR analysis; type: functional, organism-based; details: dose 10-200 mg/kg, time 3.0 day; procedure, shortened: as §1
[18] = Drug distribution in BALB/c mouse kidney assessed as hydrolyzed ibuprofen metabolite at 200 mg/kg, po administered as single dose and measured after 1 hrs by LC-MS/MS analysis; type: ADME, organism-based; details: in vivo
[19] = Drug distribution in BALB/c mouse plasma assessed as hydrolyzed GS-441524 metabolite at 200 mg/kg, po administered as single dose and measured after 1 hrs by LC-MS/MS analysis; type: ADME, organism-based; details: in vivo

CC(C)Cc1ccc(C(C)C(=O)OC[C@H]2O[C@@](C#N)(c3ccc4c(N)ncnn34)[C@H](O)[C@@H]2O)cc1 (some centres undefined)
Activity [1]: Active
Activity [2]: Active
Activity [3]: Active
Activity [4]: Dose-Dependent Effect
Activity [5]: Active
survival at 10 mg/kg [6]: 100%
t1/2 [7]: 4.4173 h
EC50 [8]: 3.78 µM
Activity [9]: Active
Activity [10]: Active
Drug uptake [11]: Active
Activity [12]: Active
Drug uptake [13]: Active
Drug metabolism [14]: Metabolite_Detected
Activity [15]: Active
Drug metabolism [16]: Metabolite_Detected
Activity [17]: Dose-Dependent Effect
Drug uptake [18]: Active
Drug uptake [19]: Active
